Apaf-1 inh – inhibitors of human Apaf-1 apoptosome, primary screen, biochemical, DEVD-Rh110 fluorescence, uHTS. Apoptotic protease-activating factor 1 (Homo sapiens), O14727. reconstituted apoptosome caspase-3 activity. inhibition, % at 20 µM. 0.71% of 330,000 active. AID 489030, 2010; active means inhibition of at least 40% at 20 µM
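Assay system – apoptosome proteins · Medium – Hepes buffer, pH 7.5 · Also added – cytochrome c with DEVD-Rh110 · Timing – 30 min compound preincubation, 50 min activation, room temperature · Detection – Rh110 fluorescence, excitation 480 nm, emission 540 nm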
PAFAH1B3 FP inh – PAFAH1B3 enzyme inhibitors, primary screen, biochemical, fluorescence polarization, human | 0.28% of 340,000 active | inhibition, % at 3.39 µM | recombinant PAFAH1B3, FP-rhodamine probe;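 active means inhibition above the screen-wide average of all tested compounds plus 3 SD, cut at about 25% in these data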
Target sequence (Q15102 whole entry, looked up): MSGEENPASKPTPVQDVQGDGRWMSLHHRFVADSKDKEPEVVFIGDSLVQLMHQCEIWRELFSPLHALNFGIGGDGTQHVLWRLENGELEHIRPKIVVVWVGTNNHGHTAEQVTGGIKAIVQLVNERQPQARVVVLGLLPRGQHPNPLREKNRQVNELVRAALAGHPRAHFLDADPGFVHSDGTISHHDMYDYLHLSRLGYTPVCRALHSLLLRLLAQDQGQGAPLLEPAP
PAFAH1B2 FP inh – PAFAH1B2 enzyme inhibitors, primary screen, biochemical, fluorescence polarization, human; inhibition, % at 3.39 µM; AID 492953, 2010; recombinant PAFAH1B2, FP-rhodamine activity probe; 1.2% of 340,000 active; Platelet-activating factor acetylhydrolase IB subunit alpha2 (Homo sapiens), P68402;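 active means inhibition above the mean of all tested compounds plus 3 SD, cut at about 24% in these data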
Target sequence (P68402 whole entry, looked up): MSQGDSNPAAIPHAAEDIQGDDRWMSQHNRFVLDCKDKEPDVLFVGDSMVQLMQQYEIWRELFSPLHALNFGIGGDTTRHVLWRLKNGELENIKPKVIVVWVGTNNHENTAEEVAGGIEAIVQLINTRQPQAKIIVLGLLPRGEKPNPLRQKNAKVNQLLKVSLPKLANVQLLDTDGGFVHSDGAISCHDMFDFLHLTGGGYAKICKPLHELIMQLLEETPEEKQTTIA
pPAFAH FP inh – pPAFAH enzyme inhibitors, primary screen, biochemical, fluorescence polarization, human; Platelet-activating factor acetylhydrolase (Homo sapiens), Q13093; recombinant pPAFAH, FP-rhodamine probe fluorescence polarization; inhibition, % at 3.39 µM; 1.5% of 330,000 active;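 active means inhibition above the mean inhibition across the screen plus 3 SD, cut at about 25% in these data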;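 further: inhibitors block binding of the rhodamine activity-based probe so polarization drops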
PAFAH2 FP inh – PAFAH2 enzyme inhibitors, primary screen, biochemical, fluorescence polarization, human; inhibition, % at 3.39 µM; 0.99% of 340,000 active; recombinant PAFAH2, FP-rhodamine activity probe; Platelet-activating factor acetylhydrolase 2, cytoplasmic (Homo sapiens), Q99487;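 active means inhibition above the mean over all tested compounds plus 3 SD, cut at about 30% in these data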;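 further: inhibitors block probe labeling of enzyme so polarization drops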
PAFAH2 confirm – PAFAH2 enzyme inhibitors, confirmation, biochemical, fluorescence polarization, human. shares compounds with PAFAH2 FP inh. recombinant PAFAH2, FP-rhodamine activity probe. inhibition, % at 3.39 µM. 65% of 2,300 active;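 active means mean inhibition over three repeats above a set limit taken from the earlier primary screen, cut at about 30% in these data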;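 further: inhibitor blocks binding of rhodamine activity probe so polarization falls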
Large screens that a line does not name were inactive (follow-up assays come after a bar, where shown). Only some compounds are listed: those with a hit (about 3.1% of all), similar ones and a draw of the others.

COc1cc(/C=C/C(=O)OCC(=O)Nc2ccccc2Cl)cc(OC)c1OC	none
CCc1cccc(NC(=O)C2CCCN(S(=O)(=O)c3cccnc3)C2)c1 (stereo not drawn)	none
CSCCC(NC(=O)c1cccc(C)c1)C(=O)OCC(=O)Nc1c(C)nn(-c2ccccc2)c1C (stereo not drawn)	none
O=C(COC(=O)c1ccc(CO)cc1)Nc1ccc2ccccc2c1	PAFAH2 FP inh 80.5 | PAFAH2 confirm 71.4
O=C(COC(=O)/C=C/c1cccs1)Nc1cccc(S(=O)(=O)N2CCCC2)c1	PAFAH2 FP inh 64.3 | PAFAH2 confirm 57.2
CSc1nc(C)cc(OCNC(=O)c2cccs2)n1	PAFAH2 FP inh 54 | PAFAH2 confirm 51
CC(=O)Nc1ccc(C(=O)OCC(=O)c2ccc(F)cc2)cc1	PAFAH2 FP inh 38 | PAFAH2 confirm 36
O=C(COC(=O)c1cccs1)NCCC1=CCCCC1	PAFAH2 FP inh 55 | PAFAH2 confirm 41
COc1ccc(C2CC(c3cccc(F)c3)=NN2c2ccc(S(N)(=O)=O)cc2)cc1 (stereo not drawn)	none
CS(=O)(=O)c1ccc(Cl)c(NC(=O)c2cccc(-n3cnnn3)c2)c1	none
Cc1cc(C(=O)COC(=O)c2ccc(O)cc2)c(C)n1-c1ccccc1F	PAFAH2 FP inh 39 | PAFAH2 confirm inactive
CC(C)c1cccc(C(C)C)c1NC(=O)COC(=O)C1=COCCO1	PAFAH2 FP inh 68 | PAFAH2 confirm 57
O=C(NCc1cccc(F)c1)c1cccc2c1C(=O)c1ccc(N3CCC(Cc4ccccc4)CC3)cc1S2(=O)=O	none
CC(C)c1[nH]nc2c1C(C1C=CCCC1)C(C#N)=C(N)O2 (stereo not drawn)	none
COc1ccc(/C=C/C(=O)OCC(=O)NCCC2=CCCCC2)cc1	PAFAH2 FP inh 65 | PAFAH2 confirm 53
CCCCn1c(N)c(N(CCOC)C(=O)CCCc2nc3ccccc3c(=O)[nH]2)c(=O)[nH]c1=O	none
O=C(COC(=O)C1C2CC3OC(=O)C1C3C2)Nc1ccc(Br)cc1 (stereo not drawn)	PAFAH2 FP inh 78.7 | PAFAH2 confirm 70.8
Cc1ccc(F)cc1NC(=O)COC(=O)c1ccc2ncsc2c1	PAFAH2 FP inh 49.3 | PAFAH2 confirm 54.4
CCN(C[C@H]1N[C@@](C)(C(=O)OC)[C@H]2C(=O)N(C)C(=O)[C@@H]12)C(=O)Nc1ccc(C(F)(F)F)cc1	none
CCC(C)c1ccc(NC(=S)N2CCN(S(C)(=O)=O)CC2)cc1 (stereo not drawn)	none
COc1ccc2oc(C(=O)OCC(=O)NC3(C#N)CCCC3)c(C)c2c1	PAFAH2 FP inh 52.8 | PAFAH2 confirm 38.5
Cc1ccc(C(=O)O/N=C/C2=C(Cl)c3ccccc3CC2)cc1	PAFAH2 FP inh 38 | PAFAH2 confirm 70
COc1ccc(C(=O)O/N=C(\N)Cc2ccc(Cl)c(Cl)c2)cc1OC	PAFAH2 FP inh 90 | PAFAH2 confirm 82
CC(SC#N)C(=O)C12CC3CC(CC(C3)C1)C2 (stereo not drawn)	none
COc1ccc(S(=O)(=O)N2CCCCCC2)cc1	none
CN(c1ccc(OCC(=O)OCC(=O)Nc2ccccc2)cc1)S(=O)(=O)c1ccc(F)cc1	none
CC(=O)Nc1ccc(OCC(=O)NCc2ccccc2)cc1	none
O=C(COC(=O)/C=C/c1cccs1)Nc1ccc(F)cc1	PAFAH2 FP inh 81.8 | PAFAH2 confirm 82.2
O=C(COC(=O)/C=C/c1ccc(C(F)(F)F)cc1)NCC1CCCO1 (stereo not drawn)	none
Cc1nc2sc3c(c2c(=O)o1)CCC3	PAFAH2 FP inh 60 | PAFAH2 confirm 50
Cc1ccc(NC(=O)COC(=O)c2sccc2C)cc1S(=O)(=O)N1CCOCC1	PAFAH2 FP inh 81 | PAFAH2 confirm 72
COc1ccc(CCN2CC(C(=O)NCCN3CCOC3=O)CCC2=O)cc1 (stereo not drawn)	none
Nc1[nH]n2c(=O)c3c(nc2c1N=Nc1ccc(Cl)cc1)CCCC3	PAFAH2 FP inh 39.6 | PAFAH2 confirm inactive
COCc1cc(C)nc(OCC(=O)N/N=C/c2ccc(-c3cc([N+](=O)[O-])ccc3C)o2)c1C#N	none

Bioassay records deposited in PubChem by several laboratories.
